Source: PubChem
LEDGF integ inh = blocks HIV-1 LEDGF/p75-dependent DNA integration. TR-FRET IN-LEDGF/p75 DNA integration, Eu/Cy5. inhibition, % at 3.7 µM. 370,000 compounds, 0.64% hits;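 active means inhibition above the screen-wide mean plus 3 SD, cut at about 13% in these data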;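 further: signal is the Cy5 over europium emission ratio at 671 and 618 nm; 0% = plate median of compound wells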
PRMT1 inh = PRMT1 (human) inhibition, primary screen. Q99873. 370,000 compounds, 1.3% hits. inhibition, % at 2.79 µM. recombinant PRMT1, activity-based probe fluorescence polarization;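 active means inhibition above about 21% made by adding two undisclosed values, limit read from the data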
Target sequence (Q99873 whole entry, looked up): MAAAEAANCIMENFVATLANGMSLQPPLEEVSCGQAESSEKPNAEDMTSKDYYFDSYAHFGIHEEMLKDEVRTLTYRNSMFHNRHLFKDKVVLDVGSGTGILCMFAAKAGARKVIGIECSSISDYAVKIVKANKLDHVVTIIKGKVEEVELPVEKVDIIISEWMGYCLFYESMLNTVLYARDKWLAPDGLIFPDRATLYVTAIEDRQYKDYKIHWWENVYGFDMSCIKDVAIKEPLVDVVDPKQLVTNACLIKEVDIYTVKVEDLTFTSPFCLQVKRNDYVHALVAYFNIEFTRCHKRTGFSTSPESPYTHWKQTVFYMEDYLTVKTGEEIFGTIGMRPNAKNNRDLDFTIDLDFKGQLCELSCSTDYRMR
DAGLB inh = blocks human DAGLB lipase activity; 340,000 compounds, 0.059% hits; Q8NCG7; HEK293T DAGLB membrane lysate, EnzChek fluorogenic substrate; AID 504411; inhibition, % at 5.17 µM; in the data active means inhibition above about 34%;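 further: 0% = enzyme with vehicle and 100% = wells lacking enzyme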
HTRA1 inhibitor = blocks human HTRA1 serine peptidase; recombinant HTRA1, FP-rhodamine activity-based probe, fluorescence polarization; inhibition, % at 5.96 µM; 340,000 compounds, 0.5% hits; AID 504803; in the data active means inhibition above about 36%;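 further: 0% = enzyme with DMSO and 100% = wells lacking enzyme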
ABHD4 inh = ABHD4 (mouse) inhibition, primary FP screen | 370,000 compounds, 0.54% hits | Q8VD66 | inhibition, % at 8.92 µM | AID 720543 | purified mABHD4, FP-Rh probe fluorescence polarization;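 active means inhibition exceeding the mean over every tested compound plus 3 SD, cut at about 30% in these data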;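 further: 0% = plate median of compound wells and 100% = S159A mutant with DMSO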
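Material: mouse ABHD4 enzyme, wild type; Benchmarks: S159A mutant high control, sample median low control; Buffer or medium: HEPES pH 7.0, NaCl, Pluronic buffer; Signal: fluorescence polarization; Read-out: percent inhibition of probe binding, normalized to plate controls; Timing: pre-incubation 45 min, probe exposure 60 min, at 25 °C; Dosing: 8.92 µM, single dose.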
rCAG binder = r(CAG) repeat RNA binding; TO-PRO-1 dye displacement fluorescence; inhibition, % at 3 µM; 370,000 compounds, 1.3% hits; AID 651821;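 active means inhibition above the plate cutoff, the mean of all test compounds on that plate plus 3 SD, cut at about 35% in these data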;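 further: 0% = DMSO alone and 100% = 100 µM mitoxantrone as full dye displacement; higher means more dye released from RNA so lower well fluorescence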
IN multimer act = activates HIV-1 integrase multimerization in LEDGF counter-screen. AID 1053131. activation, % at 7.7 µM. 2,000 compounds, 17% hits. TR-FRET HIV-1 integrase multimerization, biochemical. shares compounds with LEDGF integ inh; in the data active means activation above about 8.9%
TRFRET interf = counter-screen for LEDGF/p75 integration inhibitors: TR-FRET optical interference; TR-FRET optical interference counterscreen, HIV-1 IN multimerization; AID 1053135; 2,000 tested, under 10 active; inhibition, % at 7.7 µM; shares compounds with LEDGF integ inh;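 active means inhibition above the mean over all tested compounds plus 3 SD, which no compound reached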;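 further: 0% = integrase with antibodies and DMSO and 100% = antibodies without integrase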
IN-LEDGF confirm = confirmation of HIV-1 LEDGF/p75-dependent integration inhibitors. shares compounds with LEDGF integ inh. TR-FRET LEDGF/p75-dependent HIV-1 integration, biochemical. inhibition, % at 3.7 µM. 2,000 compounds, 36% hits. AID 1053136; in the data active means inhibition above about 14%
* hit, by the source's call; / = no result given. A selection: hits, their analogues and other compounds. The true share with any hit is near 3.2%.

SMILES	LEDGF integ inh	PRMT1 inh	DAGLB inh	HTRA1 inhibitor	ABHD4 inh	rCAG binder	IN multimer act	TRFRET interf	IN-LEDGF confirm
O=C1c2cc(O)c(O)cc2OC(c2ccc(O)c(O)c2)C1O (configuration not stated)	49*	2	2	30	10	14	15*	-75	55*
Cc1ccc(NC(=O)CC2Oc3ccc(C)cc3NC2=O)cc1 (configuration not stated)	-1	4	0	-4	-7	2	/	/	/
COC(=O)CN1C(=O)S/C(=C/c2ccc(N3CCCCC3)o2)C1=O	6	9	-27	-8	13	9	/	/	/
O=C(O)/C(=C\c1ccco1)NC(=O)c1ccco1	8	12	-1	8	15	0	/	/	/
CCCCCOC(=O)CC(C(=O)OCCCCC)N1CCCCC1 (configuration not stated)	14*	-3	-6	1	12	-1	0	1	-17
N#Cc1nccnc1N1CCN(C(=O)Nc2ccccc2)CC1	-2	0	-5	3	-4	-2	/	/	/
CC1CN(C(=O)c2ccccc2)CCC1=NO (configuration not stated)	1	-3	/	/	4	3	/	/	/
CCCn1c(NC(=O)c2ccccc2)nc2ccccc21	19*	3	-4	-5	-3	1	-3	13	24*
Cn1c(=O)c2c(nc(NN=C3CCCC3)n2C)n(C)c1=O	19*	4	-2	7	2	5	6	-33	10
COC(=O)c1c(-c2ccccc2)csc1N1C(=O)Nc2ccccc2N1O	-2	2	1	-6	-5	13	/	/	/
CCOP(=O)(O)c1ccccc1OCCOc1ccccc1P(=O)(O)OCC	-3	4	0	4	2	0	/	/	/
CC1(C)Oc2ccc3ccc(=O)oc3c2CC1O (configuration not stated)	-2	5	1	8	-4	-3	/	/	/
CSc1cccc(CN2CCC(CCC(=O)NC3CC3)CC2)c1	0	-2	-4	-21	-1	-4	/	/	/
Cn1cc(S(=O)(=O)CC(=O)Nc2ccc3c(c2)OCCO3)c2ccccc21	3	2	0	-2	1	4	/	/	/
CCOc1ccc2c(c1)C(C)=CC(C)(C)N2C(=O)Nc1ccccc1F	22*	20	0	-1	17	3	4	-21	1
Cc1ccc2nc(-c3ccccc3)cn2c1	3	0	-2	0	-3	1	/	/	/
Cc1coc2c1c(C)cc1oc(=O)c(Cc3ccccc3)c(C)c12	15*	-1	-3	-7	2	1	-4	20	4
Cc1nc(SCC(=O)NCc2ccc3c(c2)OCO3)c(C#N)c2c1CCCC2	91*	-1	-4	-3	-3	-4	1	-3	2
Cc1oc(C)c2c(=O)ccc3c(c12)OC(N)=C(C#N)C3c1ccccc1 (configuration not stated)	15*	22*	2	24	15	19	-2	7	8
COc1ccc(C(C#N)CC(=O)c2ccc(OCc3ccccc3)c(OC)c2)cc1OC (configuration not stated)	60*	5	-3	-20	-6	9	-2	8	-5
CN(C)Cc1cc(O)c(CN(C)C)cc1O	24*	9	0	15	6	0	5	-17	30*
CCNc1nc(NCC)n2c(SCC(=O)Nc3ccc(F)cc3)nnc2n1	3	-2	2	-2	9	1	/	/	/
O=c1c2ccccc2[nH]c(=S)n1CCN1CCc2ccccc2C1	4	-6	0	-1	-1	2	/	/	/
COC(=O)CSC1=NS(=O)(=O)c2ccccc21	/	/	1	0	/	/	/	/	/
COc1ccc(NC(=O)CN(C)C(=O)c2cc(-c3ccco3)nc3ccccc23)cc1	11	17	2	1	4	33	/	/	/
